Legend:
Trypanothione reductase = Trypanothione reductase (Trypanosoma brucei brucei, UniProt P39051); experiment: Inhibition of TR by DTNB-coupled assay
Outline: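 Trypanothione reductase in 40 mM potassium HEPES pH 7.4, 1 mM EDTA with 4.22 µM trypanothione disulfide, 70.3 µM DTNB, 2.81 mU/mL TR. Compounds added from DMSO stocks, tested over 1.91 ng/mL to 31.2 µg/mL. NADPH added to start the reaction, 135 µM in the added solution. Plates incubated 60 min at 30°C, absorbance read at 405 nm. IC50 values determined.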

Trypanosoma brucei = experiment: Antiproliferative activity against Trypanosoma brucei; format: functional, organism-based
Outline: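 Bloodstream T. b. brucei S427 seeded at 10^3 cells/ml in HMI9 medium, 0.5% DMSO, inhibitor 50 to 0.2 μM serially diluted from 10 mM DMSO stocks. Incubated 72 h, 37 °C, 5% CO2, humidified. Then 45 μM resazurin added, further 4 h, resorufin fluorescence read (ex 528, em 590 nm). Triplicates, three separate occasions; weighted means ± SEM.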

[1] = biological target: T1, Glutathione reductase, mitochondrial (Homo sapiens, UniProt P00390); experiment: Inhibition of human GR
T1 sequence (P00390 whole entry): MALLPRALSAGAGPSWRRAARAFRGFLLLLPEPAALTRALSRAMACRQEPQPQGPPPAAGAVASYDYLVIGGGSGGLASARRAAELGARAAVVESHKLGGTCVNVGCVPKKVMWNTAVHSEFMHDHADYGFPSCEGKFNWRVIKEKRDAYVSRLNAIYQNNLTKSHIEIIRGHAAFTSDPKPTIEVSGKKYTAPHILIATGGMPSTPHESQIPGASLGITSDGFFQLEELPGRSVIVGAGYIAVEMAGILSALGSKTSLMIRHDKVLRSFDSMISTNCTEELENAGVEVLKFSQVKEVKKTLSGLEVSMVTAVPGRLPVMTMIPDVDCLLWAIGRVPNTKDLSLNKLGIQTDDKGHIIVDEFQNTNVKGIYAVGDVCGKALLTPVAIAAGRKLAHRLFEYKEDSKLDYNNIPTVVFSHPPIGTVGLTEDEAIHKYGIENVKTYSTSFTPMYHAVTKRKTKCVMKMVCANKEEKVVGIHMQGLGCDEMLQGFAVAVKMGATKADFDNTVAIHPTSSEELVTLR

[2] = Selectivity for TR over human GR

Trypanothione reductase, sequence (P39051 whole entry): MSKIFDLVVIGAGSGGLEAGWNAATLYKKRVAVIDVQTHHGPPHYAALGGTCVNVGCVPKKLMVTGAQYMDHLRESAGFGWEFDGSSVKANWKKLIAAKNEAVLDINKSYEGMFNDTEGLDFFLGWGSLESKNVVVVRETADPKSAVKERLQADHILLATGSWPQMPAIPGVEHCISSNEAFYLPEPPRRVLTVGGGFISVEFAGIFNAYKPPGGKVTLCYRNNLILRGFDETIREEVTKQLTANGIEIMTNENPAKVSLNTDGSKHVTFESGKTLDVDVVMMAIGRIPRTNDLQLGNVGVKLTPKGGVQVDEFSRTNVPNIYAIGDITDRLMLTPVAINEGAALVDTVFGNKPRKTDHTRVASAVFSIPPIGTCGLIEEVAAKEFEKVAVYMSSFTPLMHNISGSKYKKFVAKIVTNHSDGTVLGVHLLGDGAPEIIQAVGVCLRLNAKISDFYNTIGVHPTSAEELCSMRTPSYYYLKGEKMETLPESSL

| SMILES | IC50 (Trypanothione reductase) [µM] | EC50 (Trypanosoma brucei) [µM] | IC50 [1] [µM] | Ratio IC50 [2] | IC50 (Trypanosoma brucei) [µM] |
| --- | --- | --- | --- | --- | --- |
| O=C(CCNc1cccc(F)c1)c1cccc([N+](=O)[O-])c1 | 3.3 | 0.82 | > 173 | – | – |
| CC(C)(C)c1cc(CN2CCCCCC2)cc(C(C)(C)C)c1O | 38.8 | 3.3 | > 155 | – | – |
| CC(C)(C)c1cc(CNCCO)cc(C(C)(C)C)c1O | 2 | 3.01 | 24.9 | 13 | – |
| CC(C)c1cc(CN(C)C)cc(C(C)C)c1O | 11.8 | > 50 | 79.3 | 6.7 | – |
| CS(=O)(=O)c1ccc(C(=O)CCN2CCCCC2)cc1 | 7.8 | 0.95 | 105 | 13 | – |
| CN(C)CCC(=O)c1cccc([N+](=O)[O-])c1 | 0.34 | 0.68 | 20.3 | 59 | – |
| CCCCOC(=O)c1ccc(NCCC(=O)c2cccc([N+](=O)[O-])c2)cc1 | 2.4 | 0.96 | > 135 | – | – |
| N=C(N)c1ccc(OCCCCCOc2ccc(C(=N)N)cc2)cc1 [PENTAMIDINE] | – | – | – | – | 0.0046 |
| CCc1ccc(NCCC(=O)c2ccc(Cl)c(Cl)c2)cc1 | 107 | 1.65 | > 157 | – | – |
| O=C(CCN1CCOCC1)c1ccc(Cl)cc1 | 148 | 0.98 | > 212 | – | – |
| O=C(CCNc1ccccc1)c1cccc([N+](=O)[O-])c1 | 1.7 | 1.01 | 58 | 35 | – |
| Cc1cccc(NCCC(=O)c2cccc([N+](=O)[O-])c2)c1C | 1.5 | 0.15 | 86.3 | 58 | – |
| CN(C)CCC(=O)c1ccc(Cl)c(Cl)c1 | 3.3 | 1 | 64.8 | 20 | – |
| CN(C)CCC(=O)c1ccc(S(C)(=O)=O)cc1 | 2.9 | 0.55 | 20.4 | 7 | – |
